High-throughput results (PubChem BioAssay)
The list is not random: actives were taken first. Their share in the collection is about 2.4%.
NPY-Y2 PAM-ag: potentiators or agonists of human neuropeptide Y receptor Y2 | activation, % at 3.6 µM | AID 1359 | cells expressing NPY-Y2, potentiator/agonist read-out | 220,000 tested, 0.45% active | P49146; in the data active = activation above about 27%;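 also: cells stimulated with NPY near EC25 plus isoproterenol at EC100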
S1P4 antag: antagonists of human S1P4 receptor; O95977; S1P4-expressing cells, antagonist mode, reporter read-out; inhibition, % at 4.98 µM; 220,000 tested, 0.26% active; in the data active = inhibition above about 29%
NPY-Y1 antag: antagonists of human neuropeptide Y receptor Y1; P25929; HEK293-CNG Y1 cells, membrane potential fluorescence; NPY at EC95, then isoproterenol; inhibition, % at 3.6 µM; 200,000 tested, 1% active; AID 1040;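 active = inhibition above the campaign mean inhibition of all tested compounds plus 3 SD, cut at about 20% in these data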
Target sequence (P25929 whole entry, looked up): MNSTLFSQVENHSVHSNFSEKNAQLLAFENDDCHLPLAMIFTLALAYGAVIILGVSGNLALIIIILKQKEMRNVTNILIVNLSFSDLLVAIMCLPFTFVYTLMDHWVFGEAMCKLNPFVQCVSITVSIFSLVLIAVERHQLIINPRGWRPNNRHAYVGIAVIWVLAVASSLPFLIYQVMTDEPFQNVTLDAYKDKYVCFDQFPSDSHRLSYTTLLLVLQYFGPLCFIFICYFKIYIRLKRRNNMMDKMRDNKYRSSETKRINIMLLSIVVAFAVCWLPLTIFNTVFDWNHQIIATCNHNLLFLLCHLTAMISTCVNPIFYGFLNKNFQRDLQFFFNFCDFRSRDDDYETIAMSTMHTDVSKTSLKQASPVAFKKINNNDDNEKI
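Material: Y1- and CNG-channel-expressing HEK293 cells / Probe or stimulus: NPY 25 nM then isoproterenol 1 µM plus Ro 20-1724 25 µM / Doses: 3.6 µM single dose, DMSO 0.4% / Schedule: compound incubation 1 h at room temperature, readout 45 min post-stimulation / Signal: membrane potential fluorescence / Benchmarks: isoproterenol-only wells as full block versus NPY-plus-isoproterenol wells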
NPY1 pot ag: potentiates or activates human NPY-Y1 receptor | P25929 | NPY-Y1 expressing cells, potentiator/agonist activation | activation, % at 3.6 µM | 220,000 tested, 0.37% active | AID 1304; in the data active = activation above about 33%, passing the limit was not always enough;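 also: cells stimulated with NPY at EC10 then isoproterenol at EC100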
S1P4 agonist: activates the human S1P4 receptor; activation, % at 4.98 µM; AID 1509; O95977; S1P4-expressing cell line, agonist reporter assay; 220,000 tested, 0.35% active; in the data active = activation above about 11%
NPY-Y2 antag: blocks the human neuropeptide Y Y2 receptor; NPY-Y2 expressing cells, antagonist mode; inhibition, % at 2.7 µM; 140,000 tested, 0.99% active; P49146; AID 793
NPY1 antag conf: human NPY-Y1 antagonism, confirmation | shares compounds with NPY-Y1 antag | AID 1254 | 1,200 tested, 21% active | inhibition, % at 3.6 µM | HEK293-CNG NPY-Y1, membrane potential fluorescence, cAMP; NPY challenge against isoproterenol-raised cAMP; in the data active = inhibition above about 20%
NPY-Y2 antag ct: antagonizes human NPY-Y2, counter-screen to NPY-Y1 antagonists. 1,200 tested, 28% active. shares compounds with NPY-Y1 antag. AID 1255. inhibition, % at 3.6 µM. HEK293 NPY-Y2 CNG membrane potential fluorescence, antagonism; cells given NPY, then isoproterenol
A number is an active result; . = inactive; / = not tested or not shown. Rule as the data show it, unless noted: active = inhibition above about 17%; inactive = the rest.

SMILES | NPY-Y2 PAM-ag | S1P4 antag | NPY-Y1 antag | NPY1 pot ag | S1P4 agonist | NPY-Y2 antag | NPY1 antag conf | NPY-Y2 antag ct
Cn1nc(C(=O)Nc2cccc(C(F)(F)F)c2)c2ccccc2c1=O | . | . | 29.1 | . | . | . | . | .
COC(=O)c1c(NC(=O)C2COc3ccccc3O2)sc2c1CCN(Cc1ccccc1)C2 (configuration not stated) | . | . | 21.8 | . | . | . | 30.8 | 24.1
Cc1cccc(C(=O)NCCNc2nc3cc(C)c(C)cc3cc2C)c1 | . | . | 45.0 | . | . | / | 29.5 | 33.1
O=C(CSC1=N/C(=C/c2ccc(Cl)c(Cl)c2)C(=O)N1c1ccccc1F)NC1CC1 | . | . | . | . | . | . | / | /
O=C(O)C1CCC(Cn2c(SCc3cc(=O)n4cc(Br)ccc4n3)nc3ccsc3c2=O)CC1 (configuration not stated) | . | . | 26 | . | . | / | 80 | 87
CCn1c(C)nc2cc(C(=O)NNC(=O)CCC3CCCC3)ccc21 | . | . | . | . | . | . | / | /
CN(C)S(=O)(=O)c1cccc(NC(=O)COC(=O)c2ccc3c(c2)OCO3)c1 | . | . | . | . | . | . | / | /
Cc1nccc(-c2cccc(N/N=C(\C#N)C(=O)c3ccccc3)c2)n1 | . | . | / | . | . | / | / | /
Cc1c(NC(=O)/C(C#N)=C/c2ccc(-c3cccc(Cl)c3)o2)c(=O)n(-c2ccccc2)n1C | . | . | 26 | . | . | . | . | .
O=C(NCCc1ccncc1)c1ccccc1F | . | . | . | . | . | . | / | /
Cc1nnc(SCc2nnc(-c3cccs3)o2)n1C1CCCCC1 | . | . | . | . | . | / | / | /
Cc1ccc(C(=O)OCC(=O)NC2CCCCC2)s1 | . | . | . | . | . | / | / | /
O=C(CCCn1cc([N+](=O)[O-])cn1)Nc1cccnc1 | . | . | / | . | . | / | / | /
CCOCCCNC(=O)C(c1ccc(OC)cc1)N(Cc1cccs1)C(=O)c1ccccn1 (configuration not stated) | . | . | . | . | . | / | / | /
Cc1cc(C)cc(OCc2nnc(SCC(=O)N3CCN(c4ccccc4)CC3)o2)c1 | . | . | 21 | . | . | . | . | .
CCCCOC(=O)c1ccc(NC(=O)c2c(Cl)ccc(Cl)c2OC)cc1 | . | . | 24.1 | . | . | . | . | .
CCN(CC)c1ccc(/C=N/NC(=O)c2ccoc2C)c(O)c1 | . | . | / | . | . | / | / | /
COc1ccc(-c2noc(CCCC(=O)Nc3ccc(C(N)=O)cc3)n2)cc1OC | . | . | / | . | . | / | / | /
COc1ccc(C(C)(C)C)cc1S(=O)(=O)N1CCC(C(N)=O)CC1 | . | . | 23 | . | . | . | . | .
CCN(CC)C(=O)CSc1ncnc2sc(C)c(C)c12 | . | . | . | . | . | / | / | /
CSc1ccc(-c2nc3cnccn3c2Nc2ccc3c(c2)OCO3)cc1 | . | . | 28 | . | . | . | . | .
Cn1ccnc1C1CCCCN1Cc1nc(-c2ccc(Cl)cc2)no1 (configuration not stated) | . | . | 42.6 | . | . | / | . | .
COc1ccc(OC)c(C(c2nnnn2C2CCCC2)N2CCN(c3ccccc3F)CC2)c1 (configuration not stated) | . | . | 22 | . | . | . | . | .
Cc1ccccc1-c1nnn(CC(=O)NCc2ccc3c(c2)OCO3)n1 | . | . | 22 | . | . | . | . | .
COC(=O)CC/C(O)=C1\C(=O)CC(C)(C)CC1=NCc1nc2ccccc2[nH]1 | . | . | . | . | . | / | / | /
SMILES | NPY-Y2 PAM-ag | S1P4 antag | NPY-Y1 antag | NPY1 pot ag | S1P4 agonist | NPY-Y2 antag | NPY1 antag conf | NPY-Y2 antag ct
COc1ccc([N+](=O)[O-])cc1N(CC(O)CN(CC(C)C)CC(C)C)S(=O)(=O)c1ccccc1 (configuration not stated) | . | . | 68.8 | . | . | . | 30.2 | .
Cc1ccc(C(C)C)c(OCc2nn(CC(=O)c3ccc(OC(F)F)cc3)c3[n+]2CCCCC3)c1 | . | . | 31.5 | . | . | / | . | .
O=C(CNC(=O)c1ccc(S(=O)(=O)N2CCCCC2)cc1)N/N=C/c1ccco1 | . | . | . | . | . | / | / | /
O=C(C1CCN(Cc2ccc(OCc3ccccc3)cc2)CC1)N1CCCC1 | . | . | . | . | . | . | / | /
CCC(C)NC(=O)Cn1nc([N+](=O)[O-])c(Cl)c1C (configuration not stated) | . | . | . | . | . | . | / | /
O=C(Nc1ncc2c(n1)-c1ccccc1CC2)c1ccc(Cl)cc1 | . | . | . | . | . | . | / | /
CCCCCCCCNC(=O)/C(C#N)=C/c1ccc(SC)cc1 | . | . | . | . | . | . | / | /
Cc1ccc(C(C)C)c(OCc2n[nH]c(=S)o2)c1 | . | . | 23 | . | . | / | . | .
CC(NC(=O)c1cnccn1)c1ccc(S(N)(=O)=O)cc1 (configuration not stated) | . | . | / | . | . | / | / | /
COc1ccc(C(=O)Cn2nc(CNc3ccc(Br)cc3)[n+]3c2CCCCC3)cc1 | . | . | . | . | . | / | / | /
COc1ccc(/C=N/OC(=O)Nc2ccccc2OC)cc1 | . | . | 21.9 | . | . | / | . | .
CCOC(=O)c1cc2c(=O)n3ccccc3nc2n(CCCOC)c1=NC(=O)c1ccncc1 | . | . | . | . | . | / | / | /
N#Cc1nc(COc2ccc(Cl)cc2Cl)oc1N1CCOCC1 | . | . | . | . | . | . | / | /
CC(NC(=O)c1cc(COc2c(F)cccc2F)on1)c1cnn(-c2ccccc2)c1 (configuration not stated) | . | . | 22 | . | . | / | . | .
CCN(CC)C(=O)CNC(=O)Cc1ccc(Cl)cc1 | . | . | . | . | . | . | / | /
COc1cccc(/C=C/C(=O)OCC(=O)Nc2cccc(S(=O)(=O)N(C)C)c2)c1 | . | . | . | . | . | / | / | /
Cc1ccc(/C=C/C(=O)N2CCN(c3ncccn3)CC2)o1 | . | . | . | . | . | . | / | /
O=C(CSc1nnc(COc2ccccc2)n1Cc1ccco1)c1ccc(F)cc1 | . | . | 20.2 | . | . | . | . | .
C=C(C)CNC(=S)NN=C1c2ccccc2-c2ccccc21 | . | . | 33 | . | . | / | 36 | 69
Oc1c(C=Nc2ccccc2Cl)[nH]c2ccccc12 | . | . | / | . | . | / | / | /
COc1ccccc1NC(=O)CSc1nc(N)c(-c2ccccc2)c(=O)[nH]1 | . | . | 73.6 | . | . | / | 54.7 | 67.6
Cn1c(=O)cc(SCC(=O)NCCCN2CCN(c3ccccc3F)CC2)c2ccccc21 | . | . | 21 | . | . | . | . | .
COc1cc(/C=N/NC(=O)CSc2ccccn2)ccc1OC(C)C | . | . | / | . | . | / | / | /
